The test system of data set [1] is Camelpox virus. Briefly: Antiviral activity against Camelpox virus CML14 infected in HEL299 cells assessed as inhibition of virus-induced cytopathic effect after 6 days by Giemsa staining. The class given is functional, organism-based. The settings on record: CML14, HEL 299, 144 h. For orientation: Cytopathic effects are the visible damage that an infection or toxin causes in cultured cells.

Data set [2] deals with Camelpox virus. Briefly: Antiviral activity against Camelpox virus CML1 infected in HEL299 cells assessed as inhibition of virus-induced cytopathic effect after 6 days by Giemsa staining. It is filed as functional, organism-based. Conditions: CML1, HEL 299, 144 h.
In data set [3] the test system is Camelpox virus. Briefly: Antiviral activity against Camelpox virus CML14 infected in human PHK assessed as inhibition of virus-induced cytopathic effect after 6 days by Giemsa staining. The class given is functional, organism-based. The settings on record: CML14, 144 h.
Data set [4] has as its system Camelpox virus. Briefly: Antiviral activity against Camelpox virus CML1 infected in human PHK assessed as inhibition of virus-induced cytopathic effect after 6 days by Giemsa staining. It is filed as functional, organism-based. The settings on record: CML1, 144 h.
Data set [5] is described as follows: Selectivity index, ratio of CC50 for human PHK to EC50 for Camelpox virus CML14 infected in human PHK.
The nature of data set [6]: Cytotoxicity against human PHK after 4 days by Z1 Coulter counting analysis. Conditions: PHK cells. In short, it runs like this:
(§1)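 Cell growth inhibition: HEL cells were seeded at 3.5 × 10³ per well and PHKs at 5 × 10³ per well. Serial dilutions were added in duplicate after 1 day (HEL) or 3 days (PHK). After 4 days with compound, cells were trypsinized and counted with a Coulter counter (8 μm lower limit). CC50 is the concentration reducing growth by 50%, mean ± SD of at least two experiments.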

Data set [7] in a line: Selectivity index, ratio of CC50 for human PHK to EC50 for Camelpox virus CML1 infected in human PHK.
Data set [8] can be described thus: Cytotoxicity against HEL299 cells after 4 days by Z1 Coulter counting analysis. The class given is cell-based, HEL 299. Conditions: human, HEL299 cells. Summed up:
as §1

Data set [9] in a line: Selectivity index, ratio of CC50 for HEL299 cells to EC50 for Camelpox virus CML1 infected in HEL299 cells. The class given is toxicity, cell-based, HEL 299. The settings on record: human, HEL299 cells; read-out: Ratio CC50/IC50.
Data set [10] in a line: Selectivity index, ratio of CC50 for HEL299 cells to EC50 for Camelpox virus CML14 infected in HEL299 cells. The class given is toxicity, cell-based, HEL 299. The settings on record: human, HEL299 cells; read-out: Ratio CC50/IC50.

In general, EC50 refers to the concentration giving half of the maximal effect. `Nc1nc(NCCOCP(=O)(O)O)c2ncn(CCOCP(=O)(O)O)c2n1`: the EC50 in the data set with Camelpox virus [1], in the data set with Camelpox virus [2], in the data set with Camelpox virus [3] and in the data set with Camelpox virus [4] was above 118 µM throughout.

As usually defined, the CC50 is the concentration that lowers cell viability or growth by half. A higher CC50 goes with better tolerance by the cells. As to `Nc1nc(NCCP(=O)(O)O)c2ncn(CCOCP(=O)(O)O)c2n1`, the “Ratio CC50/IC50” value in [5] and in data set [7] was below 0.5 each time. For the same compound, the EC50 in the data set on Camelpox virus [1], with Camelpox virus [2], in the data set on Camelpox virus [3] and in the data set on Camelpox virus [4] was above 127 µM each time. The CC50 at 96 h is 59 µM in data set [6] and 43 µM in data set [8]. The selectivity ratio in data set [9] and in data set [10] was below 0.3 throughout.

On to `Nc1cc(OCCOCP(=O)(O)O)nc(N)n1`, for which the “Ratio CC50/IC50” value in data set [5] and in [7] was 0.1 in each case. Further, the concentration for a half-maximal effect (EC50) in the data set on Camelpox virus [1] was above 189 µM; in the data set on Camelpox virus [2] it was above 189 µM; in the data set with Camelpox virus [3] it was 53.7 µM; in the data set on Camelpox virus [4], 49.2 µM. The CC50 at 96 h in data set [6] came to 4 µM; in data set [8], 66 µM. The selectivity ratio in data set [9] and in data set [10] was below 0.3 in each case.

On to `Nc1nc(NC(CC(=O)O)C(=O)O)c2ncn(CCOCP(=O)(O)O)c2n1` (racemic), for which the “Ratio CC50/IC50” value in data set [5] and in data set [7] was below 0.1 each time. For the same compound, the EC50 with Camelpox virus [1] was 46 µM; in the data set on Camelpox virus [2], 48.3 µM; in the data set on Camelpox virus [3], above 124 µM; in the data set with Camelpox virus [4], above 124 µM. The CC50 at 96 h in [6] turned out to be 16 µM; in data set [8], 20 µM. The selectivity ratio in [9] and in [10] was 0.4 throughout.

For `CN(C)c1ncnc2c1ncn2CCOCP(=O)(O)O`, the “Ratio CC50/IC50” value in data set [5] and in [7] was 0.1 throughout. Further, the EC50 in the data set with Camelpox virus [1] worked out at 24.6 µM; with Camelpox virus [2] it was 29.4 µM; in the data set with Camelpox virus [3], 10.9 µM; in the data set with Camelpox virus [4], 8.5 µM. Moreover, the CC50 at 96 h in [6] was 1 µM; in [8], 22 µM. The selectivity ratio in data set [9] and in [10] was 1 throughout.

Consider `Nc1nc(N)c2ncn(CCOCP(=O)(O)O)c2n1` [PMEDAP], for which the “Ratio CC50/IC50” value in [5] and in data set [7] was 0.1 each time. Besides, the EC50 was above 173 µM in the data set on Camelpox virus [1], above 173 µM in the data set with Camelpox virus [2], 63.7 µM with Camelpox virus [3] and 93 µM in the data set on Camelpox virus [4]. Moreover, the CC50 at 96 h came to 8 µM in data set [6] and 100 µM in [8]. For the same compound, the selectivity ratio in data set [9] and in [10] was below 1 in each case.

For the compound `Nc1nc(N)c(Br)c(OCCOCP(=O)(O)O)n1`, the EC50 in the data set with Camelpox virus [1], with Camelpox virus [2], with Camelpox virus [3] and with Camelpox virus [4] was above 156 µM in each case. In addition, the CC50 at 96 h in data set [8] is 52 µM. The selectivity ratio in [9] and in data set [10] was below 0.3 in each case.

For `Nc1nc(NCCC(=O)O)c2ncn(CCOCP(=O)(O)O)c2n1`, the “Ratio CC50/IC50” value in data set [5] and in data set [7] was below 2 in each case. The EC50 with Camelpox virus [1], in the data set on Camelpox virus [2], with Camelpox virus [3] and in the data set with Camelpox virus [4] was above 139 µM in each case. Further, the CC50 at 96 h is 258 µM in [6] and 294 µM in [8]. The selectivity ratio in data set [9] and in data set [10] was below 2 in each case.

Turning to `Nc1nc(Cl)c2ncn(CCOCP(=O)(O)O)c2n1`, the “Ratio CC50/IC50” value in data set [5] is given as 0.1; in data set [7], 0.2. Besides, the EC50 amounted to 9.3 µM in the data set with Camelpox virus [1], 6.9 µM with Camelpox virus [2], 15.9 µM in the data set with Camelpox virus [3] and 7.9 µM in the data set on Camelpox virus [4]. Further, the CC50 at 96 h came out at 1 µM in [6] and 8 µM in data set [8]. Further, the selectivity ratio in [9] and in [10] was 1 throughout.

`CC(C)CC(Nc1nc(N)nc2c1ncn2CCOCP(=O)(O)O)C(=O)O` (racemic): the “Ratio CC50/IC50” value in data set [5] and in data set [7] was 0.1 in each case. Besides, the EC50 in the data set on Camelpox virus [1] came to 44.3 µM; with Camelpox virus [2], 53 µM; with Camelpox virus [3] it was 87.4 µM; with Camelpox virus [4] it was 77.8 µM. Moreover, the values for the CC50 at 96 h in data set [6] and in data set [8] were 8 µM and 12 µM, respectively. For the same compound, the selectivity ratio came out at 0.2 in data set [9] and 0.3 in data set [10].

For `Nc1ncnc2c1ncn2CCOCP(=O)(O)O` [ADEFOVIR], the “Ratio CC50/IC50” value in data set [5] is reported as below 0.4; in data set [7] it was 0.5. Further, the EC50 with Camelpox virus [1] is above 183 µM; with Camelpox virus [2] it was above 183 µM; in the data set on Camelpox virus [3], above 183 µM; with Camelpox virus [4], 162 µM. In addition, the CC50 at 96 h turned out to be 76 µM in data set [6] and 211 µM in [8]. Further, the selectivity ratio in data set [9] and in [10] was below 1 in each case.

For `NC1=NC(OC[C@@H]2CP(=O)(O)CO2)=CC(N)N1O` (stereo partly drawn), the results for the “Ratio CC50/IC50” value in data set [5] and in data set [7] were 2 and 3, respectively. Moreover, the EC50 in the data set on Camelpox virus [1] came to 7.6 µM; with Camelpox virus [2], 5.2 µM; in the data set on Camelpox virus [3], 18.4 µM; in the data set with Camelpox virus [4], 16.1 µM. The CC50 at 96 h in [6] came to 43 µM; in data set [8], 147 µM. In addition, the selectivity ratio worked out at 28 in data set [9] and 19 in data set [10].

Regarding `C[C@@H](O)[C@H](Nc1nc(N)nc2c1ncn2CCOCP(=O)(O)O)C(=O)O`, the “Ratio CC50/IC50” value in data set [5] and in data set [7] was below 0.2 throughout. The EC50 was 112 µM with Camelpox virus [1], 112 µM in the data set with Camelpox virus [2], above 128 µM in the data set on Camelpox virus [3] and above 128 µM in the data set with Camelpox virus [4]. For the same compound, the values for the CC50 at 96 h in [6] and in [8] were 19 µM and 39 µM, respectively. Also, the selectivity ratio in [9] and in data set [10] was 0.3 in each case.

For the compound `Nc1nc(NC(Cc2ccccc2)C(=O)O)c2ncn(CCOCP(=O)(O)O)c2n1` (racemic), the “Ratio CC50/IC50” value in [5] and in [7] was below 0.2 throughout. Moreover, the half-maximal effective concentration (EC50) in the data set with Camelpox virus [1], with Camelpox virus [2], with Camelpox virus [3] and in the data set on Camelpox virus [4] was above 115 µM throughout. Besides, the cytotoxic concentration (CC50) at 96 h amounted to 27 µM in data set [6] and 101 µM in [8]. Also, the selectivity ratio in data set [9] and in data set [10] was below 1 throughout.

As to `C[C@H](O)[C@H](Nc1nc(N)nc2c1ncn2CCOCP(=O)(O)O)C(=O)O`, the “Ratio CC50/IC50” value in data set [5] and in data set [7] was below 0.1 in each case. Also, the EC50 in the data set on Camelpox virus [1] is 71.6 µM; in the data set on Camelpox virus [2], 63 µM; in the data set on Camelpox virus [3] it was above 128 µM; in the data set on Camelpox virus [4], above 128 µM. Further, the CC50 at 96 h in [6] was above 16 µM; in data set [8], 56 µM. In addition, the selectivity ratio in data set [9] and in data set [10] was 1 throughout.

`CC(O)C(Nc1nc(N)nc2c1ncn2CCOCP(=O)(O)O)C(=O)O` (racemic): the “Ratio CC50/IC50” value in data set [5] worked out at 0.03; in [7], 0.04. For the same compound, the EC50 stood at 29 µM in the data set on Camelpox virus [1], 44.1 µM in the data set with Camelpox virus [2], 71.5 µM in the data set with Camelpox virus [3] and 47.7 µM with Camelpox virus [4]. The CC50 at 96 h in data set [6] was determined as 2 µM; in data set [8], 9 µM. Besides, the figures for the selectivity ratio in [9] and in [10] were 0.2 and 0.3, respectively.

Consider `Cc1nc(N)nc2c1ncn2CCOCP(=O)(O)O`, for which the “Ratio CC50/IC50” value in data set [5] and in data set [7] was 0.4 each time. In addition, the EC50 in the data set with Camelpox virus [1], in the data set on Camelpox virus [2], with Camelpox virus [3] and in the data set on Camelpox virus [4] was above 174 µM in each case. The CC50 at 96 h in [6] was above 70 µM; in data set [8] it was above 174 µM. The selectivity ratio in [9] came to 1.

With `Nc1nc(NCCS(=O)(=O)O)c2ncn(CCOCP(=O)(O)O)c2n1`, the “Ratio CC50/IC50” value in data set [5] and in [7] was below 1 each time. Besides, the EC50 in the data set with Camelpox virus [1], in the data set with Camelpox virus [2], in the data set on Camelpox virus [3] and in the data set with Camelpox virus [4] was above 126 µM in each case. Moreover, the values for the CC50 at 96 h in data set [6] and in data set [8] were 102 µM and 258 µM, respectively. Also, the selectivity ratio in data set [9] and in data set [10] was below 2 each time.

Take `Nc1nc(N(CC(=O)O)CC(=O)O)c2ncn(CCOCP(=O)(O)O)c2n1`: the “Ratio CC50/IC50” value in [5] and in data set [7] was 1 each time. Moreover, the EC50 in the data set on Camelpox virus [1], with Camelpox virus [2], with Camelpox virus [3] and in the data set with Camelpox virus [4] was above 124 µM in each case. In addition, the CC50 at 96 h in data set [6] and in data set [8] was above 124 µM throughout. The selectivity ratio in data set [9] worked out at 1.

In the case of `C[C@@H](Cn1cnc2c(N)ncnc21)OCP(=O)(O)O`, the “Ratio CC50/IC50” value in [5] and in data set [7] was 1 each time. Moreover, the EC50 with Camelpox virus [1], with Camelpox virus [2], in the data set on Camelpox virus [3] and in the data set with Camelpox virus [4] was above 176 µM each time. For the same compound, the CC50 at 96 h in data set [6] and in data set [8] was above 176 µM throughout. Besides, in data set [9], the selectivity ratio turned out to be 1.
